Measurements from ChEMBL document CHEMBL5104156, “Development of subtype-selective covalent ligands for the adenosine A2B receptor by tuning the reactive group” (RSC Med Chem, 2022).
pKi: −log10 of the molar value. Calls of active or inactive are those of the source. The calls are words filed in the database; no cut-off is given here.

How the values were obtained:
Format in all cases: cell membranes
Adenosine receptor A2b [1] = target: T1, Adenosine receptor A2b (Homo sapiens, UniProt P29275); experiment: Displacement of [3H]PSB-603 from human adenosine A2B receptor expressed in CHO cell membrane preincubated for 4 hrs followed by [3H]PSB-603 addition and measured after 0.5 hrs by radioligand displacement assay
T1 sequence (P29275 whole entry): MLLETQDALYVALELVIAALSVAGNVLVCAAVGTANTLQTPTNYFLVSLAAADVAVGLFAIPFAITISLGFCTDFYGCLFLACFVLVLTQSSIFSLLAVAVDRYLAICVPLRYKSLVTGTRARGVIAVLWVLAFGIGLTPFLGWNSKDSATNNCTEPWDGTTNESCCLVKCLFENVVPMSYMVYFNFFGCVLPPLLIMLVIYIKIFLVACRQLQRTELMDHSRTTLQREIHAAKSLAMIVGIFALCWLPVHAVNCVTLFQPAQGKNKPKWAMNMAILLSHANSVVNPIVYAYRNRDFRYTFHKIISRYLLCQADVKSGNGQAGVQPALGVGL

[2] = target: T2, Adenosine receptor A3 (Homo sapiens) (UniProt P0DMS8); experiment: Displacement of [3H]PSB-11 from human adenosine A3 receptor expressed in CHO cell membrane at 1 uM preincubated for 4 hrs followed by [3H]PSB-11 addition and measured after 0.5 hrs by radioligand displacement assay; settings: time 4.5 hrs
T2 sequence (whole entry): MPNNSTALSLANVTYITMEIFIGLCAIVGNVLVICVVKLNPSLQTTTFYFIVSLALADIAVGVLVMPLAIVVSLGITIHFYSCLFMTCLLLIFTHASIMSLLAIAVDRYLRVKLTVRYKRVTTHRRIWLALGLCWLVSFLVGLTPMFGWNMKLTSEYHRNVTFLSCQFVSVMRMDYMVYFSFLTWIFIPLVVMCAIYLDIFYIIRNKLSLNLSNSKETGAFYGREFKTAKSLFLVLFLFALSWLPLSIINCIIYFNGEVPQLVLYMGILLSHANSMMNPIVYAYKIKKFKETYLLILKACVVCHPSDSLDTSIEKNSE

[3] = target: T3, Adenosine receptor A1 (Homo sapiens) (UniProt P30542); experiment: Displacement of [3H]DPCPX from human adenosine A1 receptor expressed in CHO cell membrane at 1 uM and measured after 0.5 hrs by radioligand displacement assay
T3 sequence (whole entry): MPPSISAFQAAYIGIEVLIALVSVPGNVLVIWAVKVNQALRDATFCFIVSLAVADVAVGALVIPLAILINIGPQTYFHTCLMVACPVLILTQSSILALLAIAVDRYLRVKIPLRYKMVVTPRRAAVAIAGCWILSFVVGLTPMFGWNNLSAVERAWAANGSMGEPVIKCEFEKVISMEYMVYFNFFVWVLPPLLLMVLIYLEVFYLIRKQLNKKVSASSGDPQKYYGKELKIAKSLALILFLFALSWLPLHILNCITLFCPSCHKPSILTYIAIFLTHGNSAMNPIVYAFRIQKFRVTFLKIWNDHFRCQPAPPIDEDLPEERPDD

[4] = target: T3, Adenosine receptor A1 (Homo sapiens); experiment: Displacement of [3H]DPCPX from human adenosine A1 receptor expressed in CHO cell membrane at 1 uM preincubated for 4 hrs followed by [3H]DPCPX addition and measured after 0.5 hrs by radioligand displacement assay; settings: time 4.5 hrs
[5] = target: Adenosine receptor A2a (Homo sapiens) (UniProt P29274); experiment: Displacement of [3H]ZM241385 from human adenosine A2A receptor expressed in HEK293 cell membrane at 1 uM and measured after 0.5 hrs by radioligand displacement assay
Adenosine receptor A2b [6] = target: T1, Adenosine receptor A2b; experiment: Displacement of [3H]PSB-603 from human adenosine A2B receptor expressed in CHO cell membrane and measured after 0.5 hrs by radioligand displacement assay
[7] = target: Adenosine receptor A2a (Homo sapiens) (UniProt P29274); experiment: Displacement of [3H]ZM241385 from human adenosine A2A receptor expressed in HEK293 cell membrane at 1 uM preincubated for 4 hrs followed by [3H]ZM241385 addition and measured after 0.5 hrs by radioligand displacement assay; settings: time 4.5 hrs
[8] = target: T2, Adenosine receptor A3 (Homo sapiens); experiment: Displacement of [3H]PSB-11 from human adenosine A3 receptor expressed in CHO cell membrane at 1 uM and measured after 0.5 hrs by radioligand displacement assay
[9] = target: T4, Adenosine receptor A2b (Homo sapiens) (UniProt P29275); experiment: Ratio of Ki for displacement of [3H]PSB-603 from human adenosine A2B receptor expressed in CHO cell membrane to Ki for displacement of [3H]PSB-603 from human adenosine A2B receptor expressed in CHO cell membrane preincubated for 4hrs
T4 sequence (whole entry): T1 sequence (P29275 whole entry)
Summary of the method: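 CHO-spap-hA2BAR membranes (30 µg protein) in 50 mM Tris-HCl pH 7.4 with 0.1% CHAPS. Nonspecific binding was set with 10 µM ZM241385. Filtration was followed by scintillation counting.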

[10] = target: T4, Adenosine receptor A2b (Homo sapiens); experiment: Displacement of [3H]PSB-603 from human adenosine A2B receptor expressed in CHO cell membrane assessed as covalent adduct formation at 1 uM preincubated followed by 4 times washing treatment and then with [3H]PSB-603 exposure by radioligand displacement assay
Summary of the method: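 CHO-spap-hA2BAR membranes (80 µg protein) were shaken 2 h at 25 °C with ligand, added as a 1 µM solution, in 0.1% CHAPS/50 mM Tris-HCl pH 7.4. The washed set was pelleted, resuspended and shaken 10 min at 25 °C, repeated three times; an unwashed set was kept for comparison. Both sets then had [3H]PSB-603 (1.5 nM solution) added for 2 h at 25 °C, with nonspecific binding set by 10 µM ZM241385. Filtration, then scintillation counting.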

Chain of Adenosine receptor A2a (Homo sapiens) (P29274 whole entry): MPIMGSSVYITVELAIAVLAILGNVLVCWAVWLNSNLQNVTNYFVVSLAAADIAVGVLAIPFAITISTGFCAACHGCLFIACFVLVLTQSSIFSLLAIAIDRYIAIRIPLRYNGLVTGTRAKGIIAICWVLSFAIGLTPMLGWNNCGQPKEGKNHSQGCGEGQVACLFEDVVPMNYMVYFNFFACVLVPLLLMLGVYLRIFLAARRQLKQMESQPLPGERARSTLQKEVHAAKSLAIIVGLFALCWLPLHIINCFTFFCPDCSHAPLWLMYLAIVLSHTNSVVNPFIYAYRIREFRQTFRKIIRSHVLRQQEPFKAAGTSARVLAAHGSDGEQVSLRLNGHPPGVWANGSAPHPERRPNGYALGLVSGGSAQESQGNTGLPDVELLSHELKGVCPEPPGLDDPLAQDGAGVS

`CCCn1c(=O)c2[nH]c(-c3ccc(N=C=S)cc3)nc2n(CCC)c1=O` showed a pKi (Adenosine receptor A2b [1]) of 8.49, an Activity [2] of 96% and an Activity [3] of 77%. For the same molecule, the Activity [4] was 92%, the Activity [5] was 40% and the pKi (Adenosine receptor A2b [6]) was 7.62. For the same molecule, the Activity [7] was 39%, the Activity [8] was 48% and the Ratio Ki [9] was 7.7.

With `CCCn1c(=O)[nH]c2nc(-c3ccc(OS(=O)(=O)F)cc3)[nH]c2c1=O` the pKi (Adenosine receptor A2b [1]) was 8.26, the Activity [2] was 8% and the Activity [3] was 17%. For the same molecule, the Activity [4] was 12%, the Activity [5] was 35% and the pKi (Adenosine receptor A2b [6]) was 7.93. The Activity [7] was 24%, the Activity [8] was 8% and the Ratio Ki [9] was 2.2. The Activity [10] was “Active”.

`CCCn1c(=O)c2[nH]c(-c3cccc(S(=O)(=O)F)c3)nc2n(CCC)c1=O` gave a pKi (Adenosine receptor A2b [1]) of 6.80, an Activity [2] of 43% and an Activity [3] of 52%. For the same molecule, the Activity [4] was 61%, the Activity [5] was 19% and the pKi (Adenosine receptor A2b [6]) was 6.02. It also gave an Activity [7] of 23%, an Activity [8] of 30% and a Ratio Ki [9] of 7.1.

With `CCCn1c(=O)c2[nH]c(-c3ccc(OS(=O)(=O)F)cc3)nc2n(CCC)c1=O` the pKi (Adenosine receptor A2b [1]) was 7.29, the Activity [2] was 49% and the Activity [3] was 79%. For the same molecule, the Activity [4] was 85%, the Activity [5] was 63% and the pKi (Adenosine receptor A2b [6]) was 7.31. For the same molecule, the Activity [7] was 69%, the Activity [8] was 47% and the Ratio Ki [9] was 1.

With `CCCn1c(=O)[nH]c2nc(-c3cccc(OS(=O)(=O)F)c3)[nH]c2c1=O` the pKi (Adenosine receptor A2b [1]) was 7.15, the Activity [2] was 5% and the Activity [3] was 6%. For the same molecule, the Activity [4] was 1%, the Activity [5] was 2% and the pKi (Adenosine receptor A2b [6]) was 6.85. It also gave an Activity [7] of 0%, an Activity [8] of 14% and a Ratio Ki [9] of 1.6.

With `CCCn1c(=O)[nH]c2nc(-c3ccc(N=C=S)cc3)[nH]c2c1=O` the pKi (Adenosine receptor A2b [1]) was 9.18, the Activity [2] was 66% and the Activity [3] was 51%. It also gave an Activity [4] of 97%, an Activity [5] of 25% and a pKi (Adenosine receptor A2b [6]) of 8.67. It also gave an Activity [7] of 27%, an Activity [8] of 15% and a Ratio Ki [9] of 3.4.

Work on `CCCn1c(=O)[nH]c2nc(-c3cccc(N=C=S)c3)[nH]c2c1=O` yielded a pKi (Adenosine receptor A2b [1]) of 8.55, an Activity [2] of 95% and an Activity [3] of 7%. It also gave an Activity [4] of 16%, an Activity [5] of 0% and a pKi (Adenosine receptor A2b [6]) of 6.96. It also gave an Activity [7] of 6%, an Activity [8] of 58% and a Ratio Ki [9] of 74.3.

For `CCCn1c(=O)c2[nH]c(-c3ccc(S(=O)(=O)F)cc3)nc2n(CCC)c1=O`, the pKi (Adenosine receptor A2b [1]) was 8.62, the Activity [2] was 5% and the Activity [3] was 61%. For the same molecule, the Activity [4] was 69%, the Activity [5] was 54% and the pKi (Adenosine receptor A2b [6]) was 7.22. For the same molecule, the Activity [7] was 55%, the Activity [8] was 12% and the Ratio Ki [9] was 27.3.

Molecule `CCCn1c(=O)c2[nH]c(-c3cccc(N=C=S)c3)nc2n(CCC)c1=O` has a pKi (Adenosine receptor A2b [1]) of 7.31, an Activity [2] of 100% and an Activity [3] of 73%. It also gave an Activity [4] of 96%, an Activity [5] of 47% and a pKi (Adenosine receptor A2b [6]) of 6.21. The Activity [7] was 34%, the Activity [8] was 89% and the Ratio Ki [9] was 19.3.

For `CCCn1c(=O)[nH]c2nc(-c3ccc(S(=O)(=O)F)cc3)[nH]c2c1=O`, the pKi (Adenosine receptor A2b [1]) was 9.17, the Activity [2] was 9% and the Activity [3] was 29%. The Activity [4] was 41%, the Activity [5] was 52% and the pKi (Adenosine receptor A2b [6]) was 8.10. It also gave an Activity [7] of 43%, an Activity [8] of 7% and a Ratio Ki [9] of 12.1. The Activity [10] was “Active”.

Molecule `CCCn1c(=O)c2[nH]c(-c3cccc(OS(=O)(=O)F)c3)nc2n(CCC)c1=O` has a pKi (Adenosine receptor A2b [1]) of 6.28, an Activity [2] of 58% and an Activity [3] of 76%. It also gave an Activity [4] of 77%, an Activity [5] of 13% and a pKi (Adenosine receptor A2b [6]) of 6.25. It also gave an Activity [7] of 12%, an Activity [8] of 64% and a Ratio Ki [9] of 1.2.

`CCCn1c(=O)[nH]c2nc(-c3cccc(S(=O)(=O)F)c3)[nH]c2c1=O` showed a pKi (Adenosine receptor A2b [1]) of 7.88, an Activity [2] of 10% and an Activity [3] of 6%. For the same molecule, the Activity [4] was 36%, the Activity [5] was 20% and the pKi (Adenosine receptor A2b [6]) was 6.88. The Activity [7] was 6%, the Activity [8] was 14% and the Ratio Ki [9] was 10.2.
